Source: PubChem BioAssay (Sanford-Burnham Center for Chemical Genomics)
UBC13 polyUb = human UBC13 polyubiquitination inhibition; P61088; UBC13 polyubiquitin chain formation, TR-FRET; inhibition, % at 20 µM; 330,000 tested, 0.47% active; in the data active means inhibition above about 45%, passing the limit was not always enough
Apaf-1 inh = inhibitors of human Apaf-1 apoptosome; reconstituted apoptosome caspase-3 activity, DEVD-Rh110 fluorescence; inhibition, % at 20 µM; 330,000 tested, 0.71% active; AID 489030; active means inhibition of at least 40% at 20 µM;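 further: plate controls were DMSO wells for no effect and DEVD-CHO caspase inhibitor wells for full effect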
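Medium: Hepes buffer, pH 7.5 / System: biochemical Apaf-1 apoptosome reconstitution / Measured by: Rh110 fluorescence, excitation 480 nm, emission 540 nm / Times: compound with Apaf-1, dATP, procaspase-3 30 min, then 50 min reaction, room temperature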
SENP8 block-1 = blocks the human protease SENP8; AID 2540; purified SENP8, Z-RLRGG-aminoluciferin cleavage, luminescence; inhibition, % at 10 µM; 330,000 tested, 1.2% active; Q96LD8; in the data active means inhibition above about 50%
SENP6 block = blocks the human protease SENP6 | Q9GZR1 | 330,000 tested, 1.8% active | Recombinant SENP6 catalytic domain, aminoluciferin luminescence | inhibition, % at 10 µM;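 active means inhibition above about 50% at the single tested dose, limit read from the data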;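 further: plate controls were DMSO wells with enzyme for no effect and DMSO wells lacking enzyme for full effect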
Target sequence (Q9GZR1 628-1112 limits assumed): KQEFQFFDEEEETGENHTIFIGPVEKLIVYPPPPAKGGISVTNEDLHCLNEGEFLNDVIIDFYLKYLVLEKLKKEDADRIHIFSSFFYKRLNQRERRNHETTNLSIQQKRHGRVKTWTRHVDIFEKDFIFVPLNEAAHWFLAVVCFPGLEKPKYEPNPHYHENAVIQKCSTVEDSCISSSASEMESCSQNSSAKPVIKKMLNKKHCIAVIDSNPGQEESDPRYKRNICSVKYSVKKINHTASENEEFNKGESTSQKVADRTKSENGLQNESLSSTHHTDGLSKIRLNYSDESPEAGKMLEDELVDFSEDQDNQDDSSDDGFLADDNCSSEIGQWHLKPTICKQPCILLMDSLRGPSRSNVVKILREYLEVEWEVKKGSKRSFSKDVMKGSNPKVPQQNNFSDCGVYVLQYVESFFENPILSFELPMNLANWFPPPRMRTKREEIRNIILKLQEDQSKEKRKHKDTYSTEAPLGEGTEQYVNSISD
SENP7 block = blocks the human protease SENP7; inhibition, % at 5 µM; recombinant SENP7, Z-RLRGG-aminoluciferin luminescence, 40 min; 330,000 tested, 1.5% active;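 active means inhibition above about 50% at the single test dose, limit read from the data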;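 further: plate controls were DMSO with enzyme for no effect and no enzyme buffer wells for full effect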
SENP8 block-2 = inhibitors of human SENP8 protease; Q96LD8; recombinant SENP8, Nedd8 substrate fluorescence; inhibition, % at 20 µM; 360,000 tested, 0.64% active; AID 602440; in the data active means inhibition mostly above about 40%, no sharp cut-off; inactive means mostly below about 27%
SENP8 conf = confirmation of human SENP8 protease inhibitors | shares compounds with SENP7 block | Recombinant SENP8, Z-RLRGG-aminoluciferin luminescence, 60 min | inhibition, % at 12.5 µM | 6,200 tested, 40% active;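 active means mean inhibition across replicates above about 50%, limit read from the data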
SENP6 conf = confirmation of human SENP6 protease inhibitors | recombinant SENP6, Z-RLRGG-aminoluciferin luminescence | shares compounds with SENP7 block | AID 488915 | inhibition, % at 12.5 µM | 6,200 tested, 58% active
SENP7 conf = human SENP7 inhibition, confirmed | inhibition, % at 12.5 µM | shares compounds with SENP7 block | 6,200 tested, 69% active | recombinant SENP7, Z-RLRGG-aminoluciferin luminescence, 40 min
Casp3 SENP sel = caspase-3 inhibition (SENP selectivity assay); shares compounds with SENP7 block; purified caspase-3, Z-DEVD-aminoluciferin luminescence, 60 min; inhibition, % at 12.5 µM; 6,200 tested, 60% active; AID 488918;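 active means mean inhibition above about 50%, limit read from the data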;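 further: plate controls were enzyme with DMSO for no effect and wells without caspase-3 for full effect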
Target sequence (P42574 28-227 limits assumed): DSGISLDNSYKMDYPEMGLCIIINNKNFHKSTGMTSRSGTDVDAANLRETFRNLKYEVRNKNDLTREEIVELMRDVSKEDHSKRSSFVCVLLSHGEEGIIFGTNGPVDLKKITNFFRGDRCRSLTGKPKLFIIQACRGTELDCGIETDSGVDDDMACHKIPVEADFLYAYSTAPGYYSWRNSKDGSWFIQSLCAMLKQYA
SENP luc ctr = counter-screen for SENP inhibitors: luminescence interference | AID 488919 | Pre-incubated SENP8/Z-RLRGG-aminoluciferin, luciferase luminescence interference | shares compounds with SENP7 block | 6,200 tested, 39% active | inhibition, % at 12.5 µM;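 active means mean inhibition above about 50% when retested at one dose, limit read from the data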;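 further: plate controls were DMSO wells with completed reaction for no effect and substrate without enzyme for full effect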
An asterisk follows results filed as active; nt = not tested or not shown. Shown are actives, neighbours in structure and some others; about 3% of the full set was active somewhere.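 How the source made its calls, unless noted: active means mean inhibition above about 50% in the one-dose retest (limit read from the data); inactive means the rest.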

SMILES	UBC13 polyUb	Apaf-1 inh	SENP8 block-1	SENP6 block	SENP7 block	SENP8 block-2	SENP8 conf	SENP6 conf	SENP7 conf	Casp3 SENP sel	SENP luc ctr
COc1ccc(N(CC(=O)NCc2cccnc2)S(=O)(=O)c2ccc(C)c([N+](=O)[O-])c2)cc1	0.1	0.9	6.7	2.9	6.2	7.7	nt	nt	nt	nt	nt
Oc1c(Br)cc(Br)cc1CNc1ccccn1	11.3	-10.3	3.3	2.6	-0.1	34.5	nt	nt	nt	nt	nt
N#Cc1nc(Cl)c(Cl)c(NN)c1Cl	1.9	-2.2	-7.5	-5.7	2.5	34.8	nt	nt	nt	nt	nt
O=C(CCCOc1ccccc1)Nc1ccc(S(=O)(=O)N2CCOCC2)cc1	-4.5	12.7	-5.3	-46.3	-0.2	27.0	nt	nt	nt	nt	nt
Cn1c(Cc2ccccc2)nnc1SCC(=O)NC1CC1	4.8	1.1	-3.8	-16.3	4.7	10.1	nt	nt	nt	nt	nt
Cc1cccc(Nc2nc(-c3ccc(F)c(C)c3)cs2)n1	-4.9	14.9	43.7	52.9*	55.0*	10.6	32.1	59.8*	75.6*	20.6	19.3
Cc1ccc(C(=O)NCCCN2CCOCC2)cc1S(=O)(=O)N1CCOCC1	2.0	-6.3	2.9	-18.5	-0.7	15.0	nt	nt	nt	nt	nt
CCCS(=O)(=O)NC(=O)C1(C)CCCN(C(=O)c2cccnc2Oc2ccccc2)C1 (centres undefined)	nt	nt	nt	nt	nt	15.7	nt	nt	nt	nt	nt
COCc1nnc(NC(=O)c2sc3ccccc3c2Cl)s1	-2.0	-1.1	45.5	55.0*	31.1	15.8	40.9	37.0	76.2*	61.0*	65.9*
CC(=O)c1cnc2cc(-c3ccc(C)cc3)nn2c1C	13.1	5.6	44.7	66.7*	-0.5	-267.9	50.4*	33.4	72.5*	66.1*	16.8
Cc1ccc(/C(C#N)=C\c2ccc(N3CCOCC3)o2)cc1	-51.5	-17.0	-8.2	-20.2	-1.7	-26.5	nt	nt	nt	nt	nt
Cc1ccc(-c2nc3ccccn3c2NCc2ccc3c(c2)OCO3)cc1	6.6	22.5	0.6	50.7*	-4.1	-298.3	29.3	19.6	42.9	26.5	40.2
Cc1ccc(C(=O)Nc2ccc3c(c2)OCCO3)c(C)c1	3.0	-15.8	81.5*	90.9*	89.1*	-0.8	88.3*	88.0*	97.4*	92.8*	87.4*
COc1ccccc1N1CCN(c2ccc(-c3ccccc3)nn2)CC1	6.0	4.7	95.4*	94.1*	-3.0	13.0	78.8*	89.4*	98.5*	90.0*	21.8
CC1(C(=O)Nc2cccc(Oc3ccccc3)c2)CCN1C1Cc2ccccc2C1 (centres undefined)	nt	nt	nt	nt	nt	15.2	nt	nt	nt	nt	nt
CC(=O)Nc1cccc(OCC(=O)Nc2ccccc2)c1	-10.9	8.4	-14.6	36.4	17.5	14.8	nt	nt	nt	nt	nt
CCOC(=O)c1c(N)sc(C(=O)Nc2ccc3c(c2)OCO3)c1C	-4.7	2.6	92.4*	97.0*	97.6*	1.4	10.3	97.7*	102.6*	95.6*	96.1*
COc1ccc(C)cc1NC(=O)C1CCCN(S(=O)(=O)c2cccnc2)C1 (centres undefined)	3.2	-0.2	60.0*	3.0	5.2	-3.2	6.0	6.4	8.4	3.9	3.8
COC(=O)c1ccc(-c2ccc(Cl)cc2)nc1C	-6.2	3.0	57.5*	76.1*	76.0*	15.9	20.8	63.7*	90.3*	51.9*	30.5
COc1ccc(N(CC(=O)NC2CCCCC2)C(=O)c2snc(C(N)=O)c2N)cc1	23.0	10.2	-2.0	-5.0	7.0	-92.1	nt	nt	nt	nt	nt
c1cncc(-c2nc3cc4ccccc4cc3[nH]2)c1	-9.8	-13.7	89.2*	89.8*	0.9	-262.6	86.7*	89.3*	100.1*	88.5*	61.7*
COc1ccc(NS(=O)(=O)c2cccc(C(=O)NNC(=O)c3ccc(=O)[nH]c3)c2)cc1	3.4	-10.0	4.7	2.1	-4.8	22.9	nt	nt	nt	nt	nt
COc1ccc(/C(C)=N/OCC(=O)Nc2nc3ccccc3s2)cc1OC	-3.9	7.8	36.2	52.8*	30.4	0.2	40.5	33.5	63.9*	20.7	33.8
O=C(Nc1nc(COc2ccccc2)cs1)C1CCC1	1.8	10.5	0.6	54.2*	9.8	12.0	-27.6	-20.3	-10.7	-7.3	-2.6
COc1ccc(NC(=O)O/N=C/c2ccc(Br)cc2)cc1	-8.3	6.7	-6.4	16.0	6.0	28.5	nt	nt	nt	nt	nt
SMILES	UBC13 polyUb	Apaf-1 inh	SENP8 block-1	SENP6 block	SENP7 block	SENP8 block-2	SENP8 conf	SENP6 conf	SENP7 conf	Casp3 SENP sel	SENP luc ctr
O=C(Nc1ccccc1)Nc1ncc([N+](=O)[O-])s1	-79.8	6.5	96.6*	99.1*	99.5*	35.9	98.5*	99.6*	102.4*	98.0*	97.6*
NC(=O)c1ccccc1OCc1nc2ccccc2s1	1.3	0.7	36.7	47.9	37.9	-20.8	nt	nt	nt	nt	nt
CCn1c(N)c(C(=O)COC(=O)CCc2nc3ccccc3c(=O)[nH]2)c(=O)[nH]c1=O	8.6	-2.8	-3.5	-3.9	2.9	25.1	nt	nt	nt	nt	nt
NC(Cc1ccc(C(F)(F)F)cc1)c1csc(Nc2ccc(C(=O)c3ccccc3)cc2)n1 (centres undefined)	nt	nt	nt	nt	nt	-430.6	nt	nt	nt	nt	nt
COc1ccc2c(c1OC)C(=O)N(c1ccc(OCc3ccccc3)cc1)C2=O	-3.9	-0.2	1.3	15.7	6.6	3.9	nt	nt	nt	nt	nt
Cc1ccc(S(=O)(=O)N(C)c2ccc(OCC(=O)N3CCCCC3)cc2)cc1	7.4	-1.2	-11.0	-6.3	-2.9	3.3	nt	nt	nt	nt	nt
Nc1c2c(nc3sc4c(c13)CCCC4)-c1ccccc1CC2	4.1	18.2	92.4*	92.0*	90.4*	-399.1	19.5	93.3*	95.5*	81.5*	6.2
COC(=O)C(C(=O)OC)c1ccc(-n2cccc2)cc1	-4.1	-7.7	3.7	-4.7	2.9	-9.2	nt	nt	nt	nt	nt
C(=C\c1nc(-c2ccccc2)no1)/c1ccccc1	-9.3	8.9	75.3*	84.3*	84.7*	3.3	74.6*	81.6*	93.6*	65.0*	58.9*
C/C(=N\Nc1cccc2cccnc12)c1ccccc1O	10.0	5.9	77.0*	82.2*	88.1*	-6.5	6.7	18.0	21.5	25.0	3.1
c1ccc(-c2csc(Nc3ccc4c(c3)OCCO4)n2)cc1	8.1	-6.1	90.9*	95.5*	91.2*	-130.7	94.6*	95.3*	100.7*	73.5*	84.2*
Cc1ccc(-c2cc(C(=O)N/N=C/c3c[nH]c4ccccc34)n[nH]2)o1	9.0	-2.1	-3.0	-4.7	0.6	-54.8	nt	nt	nt	nt	nt
